Rpn11 block: blocks the human proteasome subunit Rpn11; human 26S proteasome, Ub4-pepOG fluorescence polarization; 20S core pre-blocked with epoxomicin; inhibition, % at 20 µM; 360,000 tested, 0.59% active;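 active = inhibition at 20 µM, scaled to each plate's controls, above about 33%, limit read from the data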
LMPTP block: LMPTP (human) inhibition | P24666 | inhibition, % at 20 µM | 360,000 tested, 0.22% active | recombinant LMPTP-A, OMFP fluorogenic substrate, fluorescence intensity;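 active = compounds that cut the enzyme signal by at least half of the control window in the single-dose screen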;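 note: plate controls were DMSO wells with enzyme plus substrate for no effect and substrate without enzyme for full effect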
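Test system: LMPTP-A phosphatase enzyme. Amount: LMPTP-A at 0.625 nM final in the reaction. Reagent: OMFP substrate, 400 µM final. Times: 50 min at room temperature. Signal: endpoint fluorescence intensity from OMFP dephosphorylation. Read-out basis: % inhibition. Benchmarks: no-enzyme and uninhibited controls.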
STEP inh: inhibitors of human striatal-enriched phosphatase STEP; P54829; recombinant STEP, OMFP fluorogenic substrate, fluorescence; inhibition, % at 20 µM; 360,000 tested, 0.25% active; AID 588621;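 active = inhibition at 20 µM, scaled per plate between control wells, above about 37%, limit read from the data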;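 note: 0% = DMSO with enzyme and substrate and 100% = substrate only without enzyme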
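Material: STEP (striatal-enriched tyrosine phosphatase) enzyme, cell-free | Medium: 50 mM Bis-Tris pH 6.0 with 2.5 mM DTT and 0.005% Tween 20 | Read-out: Percent inhibition scaled to no-enzyme and uninhibited-enzyme controls, plate-pattern corrected | Signal: Fluorescence read at 480 nm ex / 540 nm em | Times: 20 min reaction, room temperature, in the dark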
DNMT1 inh: blocks human DNA methyltransferase DNMT1; P26358; DNMT1 molecular beacon, Hinp1I cleavage, fluorescence; inhibition (reported as % activation of signal), % at 10 µM; 360,000 tested, 0.83% active; in the data active = inhibition above about 50%
Scp-1 inhibitor: inhibitors of human Scp-1 phosphatase; inhibition, % at 20 µM; 340,000 tested, 0.88% active; Recombinant Scp1, phosphopeptide, malachite green phosphate absorbance; AID 493091; Q9GZU7;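 active = inhibition above about 50% at 20 µM, limit read from the data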;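 note: plate controls were DMSO wells with enzyme for no effect and wells lacking enzyme for full effect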
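Test system: SCP-1 phosphatase catalytic domain, residues 76-261 | Compound dosing: One concentration, 20 µM, with 1.0% DMSO | Schedule: 45 min room-temperature reaction, 5 min colour, 30 min stabiliser | Detection: Absorbance at 630 nm | Read-out basis: % inhibition of SCP-1 phosphate liberation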
Rpn11 inh conf: Rpn11 inhibition confirmation, single concentration | inhibition, % at 20 µM | purified human 26S proteasome, Ub4-pepOG fluorescence polarization; proteasome pretreated with epoxomicin | AID 602318 | shares compounds with Rpn11 block | 1,900 tested, 29% active
MMP-2 inh: MMP-2 (human) inhibition counter-screen; shares compounds with Rpn11 block; recombinant MMP-2, FRET peptide cleavage fluorescence; inhibition, % at 20 µM; 1,900 tested, 4% active;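 note: human MMP-2 activated beforehand with APMA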
Thrombin inh: blocks bovine thrombin, flagging nonselective RPN11 hits. shares compounds with Rpn11 block. bovine thrombin cleavage of Ub4-pepOG, fluorescence polarization. inhibition, % at 20 µM. 1,900 tested, 13% active;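 active = mean inhibition at least 40% at 20 µM, or signal 3 deviations below plate average, so some actives read negative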;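 note: plate controls were thrombin with DMSO for no effect and buffer wells lacking thrombin for full effect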
Target sequence (P00735 whole entry, looked up): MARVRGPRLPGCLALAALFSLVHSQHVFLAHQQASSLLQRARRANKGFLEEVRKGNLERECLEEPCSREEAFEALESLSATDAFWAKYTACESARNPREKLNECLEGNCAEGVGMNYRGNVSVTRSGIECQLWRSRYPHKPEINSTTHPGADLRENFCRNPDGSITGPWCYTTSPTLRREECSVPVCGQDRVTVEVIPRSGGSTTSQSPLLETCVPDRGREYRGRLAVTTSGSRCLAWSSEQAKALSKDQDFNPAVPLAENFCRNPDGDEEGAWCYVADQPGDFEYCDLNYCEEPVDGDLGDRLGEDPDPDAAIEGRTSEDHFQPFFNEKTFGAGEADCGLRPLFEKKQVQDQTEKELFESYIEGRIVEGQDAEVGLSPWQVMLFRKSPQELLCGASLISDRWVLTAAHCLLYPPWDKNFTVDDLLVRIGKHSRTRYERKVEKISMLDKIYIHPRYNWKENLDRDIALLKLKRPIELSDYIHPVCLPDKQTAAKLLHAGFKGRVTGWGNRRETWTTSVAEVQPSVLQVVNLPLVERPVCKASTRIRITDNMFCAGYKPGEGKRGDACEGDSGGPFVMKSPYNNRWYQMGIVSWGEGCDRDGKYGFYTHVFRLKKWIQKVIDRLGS
Numbers without * were called inactive; x = no result given. An excerpt weighted towards active compounds, which were near 2% of everything screened. Cut-off read from the data, not from the text of the source, unless noted: active = inhibition above about 40%; inactive = the rest.

SMILES	Rpn11 block	LMPTP block	STEP inh	DNMT1 inh	Scp-1 inhibitor	Rpn11 inh conf	MMP-2 inh	Thrombin inh
Nc1c(C(=O)Nc2ccccc2F)sc2nc(-c3ccco3)ccc12	44*	6	-1	-18	17	12	-29	11
N#Cc1cccc(CN2CCC(=O)N([C@H](CO)Cc3ccccc3)CC2)c1	-11	-2	-2	6	-6	x	x	x
COc1ncnc2c1ncn2CCCNCc1ccc(C)o1	5	-2	-1	-1	x	x	x	x
CCOC(=O)c1c(NC(=O)c2ccco2)n(C2CCCCC2)c2nc3ccccc3nc12	45*	6	1	39	-3	28	10	21
CC(C)=CCOc1ccc2c(C)c(CCC(=O)N3C[C@H]4C[C@@H](C3)c3cccc(=O)n3C4)c(=O)oc2c1C	-2	1	2	0	x	x	x	x
CC(C)(C)NC(=O)C[C@H]1C[C@H](C(=O)N2CCCCC2)[C@@]2(CCc3ccccc3)c3[nH]c4cc(-c5ccco5)ccc4c3CCN2C1=O	53*	2	1	-17	1	11	32	23
C(=N\NC1=Nc2cccc3cccc1c23)/c1ccccc1	-76	4	-2	-16	6	x	x	x
CN(CCOc1ccc(-c2ccn(S(=O)(=O)c3cccc4ccccc34)n2)cc1)c1ccccn1	7	7	2	-6	10	x	x	x
COC(=O)C1=C(C)N=c2s/c(=C/c3ccoc3)c(=O)n2C1c1ccccc1 (stereo unspecified)	107*	1	5	-8	-11	48*	-15	47*
CCOC1=C/C(=C/c2c(N)n3nc(CC(=O)N4CCCCC4)sc3nc2=O)C=CC1=O	79*	1	1	7	-4	44*	3	38
O=S(=O)(c1ccc(N2CCOCC2)nc1)N1CCOCC1	8	1	2	-2	-4	x	x	x
COc1ccc(/C=C2\C(=O)NC(=S)N2C(=O)c2ccc(C)cc2)cc1	64*	4	5	-7	9	107*	18	56*
COCCCn1cnnc1SCc1nc2sc(C(C)=O)c(C)c2c(=O)[nH]1	51*	-2	-1	3	16	10	-52	23
CCCCCCCCCCCCCCCC(O)C[N+](C)(C)CCO (stereo unspecified)	62*	-3	4	1	82*	77*	12	-18
C=CCn1c(SCC(=O)NNC(=O)Nc2ccc(C)cc2)nnc1-c1ccccc1	2	-2	1	0	-11	x	x	x
Cc1cccc(OCC(=O)NNC(=O)c2cc(S(=O)(=O)N(C)C)ccc2N2CCCC2)c1	42*	-1	0	2	-8	34	-11	-4
Cn1c(=O)c2[nH]c(NN=Cc3cccc(Br)c3)nc2n(C)c1=O	1	0	1	-1	1	x	x	x
O=C(COC(=O)/C=C/c1ccco1)Nc1ccccc1	-6	14	0	25	46	x	x	x
COc1ccc(-c2nnc(C)c3nocc23)cc1	89*	4	3	-11	5	48*	-5	40
CC(=O)Nc1ccc(N/C=C/C(=O)c2ccc(Cl)cc2)cc1	98*	-1	2	12	-3	40	-30	14
Cc1ccccc1N=C1NC(=O)/C(=C/c2cccn2C)S1	54*	1	-1	-4	-19	40	5	44*
COc1cccc(C(=O)Nc2cccc(-c3ccccc3)c2)c1	49*	3	1	5	-12	4	5	-6
CCCC(CNC(C)=O)(C1=CCCCC1)c1ccccc1 (stereo unspecified)	1	-1	-3	2	x	x	x	x
Cc1cc(C)c(N2C(=O)CC(Sc3ccccc3N)C2=O)c(C)c1 (stereo unspecified)	-2	0	1	-3	x	x	x	x
CS(=O)(=O)C1=NSC2=NC(=O)/C(=C\c3ccc(OC(=O)c4ccco4)c(Br)c3)C(=N)N21	71*	0	1	2	-5	17	-5	32
SMILES	Rpn11 block	LMPTP block	STEP inh	DNMT1 inh	Scp-1 inhibitor	Rpn11 inh conf	MMP-2 inh	Thrombin inh
COc1ccc(C2NC(=O)NC(C)=C2C(=O)Nc2cccc(C)c2C)cc1 (stereo unspecified)	2	-1	3	4	-9	x	x	x
Oc1ccc(/C=N/Nc2ccnc3cc(Cl)ccc23)c(O)c1O	41*	46	14	-7	-12	10	10	3
O=C(N/N=C/c1c(O)ccc2ccccc12)c1[nH]ncc1Br	80*	6	-8	-16	33	67*	-19	23
CCOC(=O)C[C@H]1c2ccccc2S(=O)(=O)N1c1cccc(OC)c1	-5	-2	-5	-1	-5	x	x	x
CC1CCc2c(sc(NC(=O)c3cccn3C)c2C(N)=O)C1 (stereo unspecified)	25	2	-1	-10	-7	x	x	x
CN(C)c1ccc(/C=N/NC(=O)c2nnn(-c3nonc3N)c2COc2ccc(F)cc2)cc1	138*	51*	6	32	7	-15	-38	-22
O=C(O)c1cccc(-c2ccc(/C=N/Nc3ccc([N+](=O)[O-])cc3)o2)c1	x	11	-8	-8	3	x	x	x
COc1cccc(CCC(=O)N2CCC(n3nccc3NC(=O)CC(C)C)CC2)c1	-2	1	-2	-4	-5	x	x	x
Cc1c(C(=O)O)cccc1-n1c(C)cc(/C=N/Nc2ccc([N+](=O)[O-])cn2)c1C	56*	4	2	5	1	23	-51	-3
CCNc1nc(NC(C)C)nc(N(C#N)C(C)C(=O)N(CC)CC)n1 (stereo unspecified)	-3	0	-3	2	-14	x	x	x
Cc1c(/C(O)=C2/C(=O)C(=O)N(CCN3CCOCC3)C2c2cccnc2)cnn1-c1ccccc1 (stereo unspecified)	-5	-4	-6	0	-3	x	x	x
NC(=O)c1ccc(NC(=O)COc2ccc(-n3cnnn3)cc2)cc1	2	2	-2	-2	22	x	x	x
O=C(Nc1ccc(N2CCCC2)cc1)c1cc(Cl)ccc1Cl	77*	35	1	53*	-4	3	-11	-10
CCCCSc1nc2c(cc1C#N)CCC2	0	1	-1	3	-11	x	x	x
COc1ccc(-c2nnc(SC)nc2-c2ccc(OC)c([N+](=O)[O-])c2)cc1[N+](=O)[O-]	103*	3	-1	9	33	21	70*	3
COc1cc(S(=O)(=O)N2CCN(Cc3ccc4c(c3)OCO4)CC2)ccc1NC(C)=O	65*	-1	0	48	x	4	-11	-7
CC(=O)N1CCN(c2ccc(NC(=O)c3cccc(OCc4ccccc4)c3)cc2)CC1	82*	0	2	-12	-1	-6	-11	-13

Assay outcomes deposited in PubChem BioAssay by Sanford-Burnham Center for Chemical Genomics.
